Key:
Type in all cases: functional, Leukemia cell
[1] = Induction of erythroid differentiation in DBA/2J mouse Friend erythroleukemia cells assessed as cell growth after 6 days relative to control; set-up: concentration or dose not given beside the values
How it was run: (§1)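 Cells were seeded at 10⁵ cells/mL with compound added at seeding, in two separate experiments using twofold concentration steps. Incubation was at 37 °C. Cell number was counted with a Coulter counter on day 3, and cell counts were also taken on day 6. Growth is expressed as a percentage of untreated control cultures.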

[2] = Induction of erythroid differentiation in DBA/2J mouse Friend erythroleukemia cells assessed as concentration required for maximum proportion of benzidine positive cells after 6 days
How it was run: (§2)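 Log-phase Friend leukemia cells seeded at 10⁵ cells/mL in DMEM + 10% fetal calf serum, 37 °C, 10% CO₂. Compound added at seeding over a range of concentrations with twofold steps, in two separate experiments. Water-insoluble agents were dissolved in 50% ethanol or acetone. Me₂SO (210 mM) was the positive control. Benzidine-positive cells were scored on day 6 with benzidine peroxide stain.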

[3] = Induction of erythroid differentiation in DBA/2J mouse Friend erythroleukemia cells assessed as benzidine positive cells after 6 days relative to control; set-up: concentration or dose not given beside the values; how it was run: as §2
[4] = Induction of erythroid differentiation in DBA/2J mouse Friend erythroleukemia cells assessed as cell growth after 3 days relative to control; set-up: concentration or dose not given beside the values; how it was run: as §1
[5] = Induction of erythroid differentiation in DBA/2J mouse Friend erythroleukemia cells assessed as hemoglobin level per 10^7 cells after 3 to 6 days relative to control
How it was run: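 On day 6, cultures that contained benzidine-positive cells were centrifuged at 350g for 10 min. Cells were washed twice in phosphate-buffered 0.9% NaCl, pH 7.4, then sonicated. Total hemoglobin was measured from absorbance at 515 nm after the lysate was incubated with benzidine, and expressed per 10⁷ cells. Cells had been seeded at 10⁵ cells/mL with compound added at seeding, 37 °C.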

SMILES | Activity [1] | Activity [2] | Activity [3] | Activity [4] | Activity [5]
CC(=O)Nc1cccnc1 | 95% | 8 mM | 43% | 58% | 14.4 µg
CC(=O)Nc1ccccn1 | 95% | 2 mM | 72% | 65% | 30.6 µg
Cn1ccccc1=O | 95% | 2 mM | 74% | 23% | 
CC(=O)Nc1cccc(NC(C)=O)n1 | 95% | 4 mM | 28% | 80% | 8.6 µg
[O-][n+]1ccc(-c2ccccc2)cc1 | 95% | 0.4 mM | <1% | 26% | <0.5 µg
CC(=O)NCc1ccccn1 | 95% | 15 mM | 68% | 36% | 30 µg
CC(=O)NCCc1ccccn1 | 95% | 10 mM | 60% | 33% | 28 µg
CC(=O)Nc1cc(-c2ccccc2)ccn1 | 95% | 0.04 mM | 8% | 21% | 
CC(=O)Nc1cccc[n+]1[O-] | 95% | 10 mM | 43% | 74% | 22.6 µg
CC(=O)Nc1ccc[n+]([O-])c1 | 95% | 10 mM | 35% | 74% | 15.6 µg
CC(=O)Nc1cc(-c2ccccc2)cc[n+]1[O-] | 95% | 1 mM | 17% | 17% | 12.2 µg
CC(=O)Nc1cccc(=O)n1C | 95% | 16 mM | 73% | 55% | 22.2 µg
CC(=O)Nc1ccc(=O)n(C)c1 | 95% | 2 mM | 67% | 91% | 33.8 µg
CC(=O)Nc1ccc(=O)[nH]c1 | 95% | 1 mM | 16% | 26% | 
CC(=O)Nc1cccc(=O)[nH]1 | 95% | 2 mM | 4% | 22% | 
Oc1ccccn1 | 95% | 8.6 mM | 26% | 11% | 
C[S+](C)[O-] [DIMETHYL SULFOXIDE] |  | 210 mM | 80% | 60% | 31.2 µg

Reference: ChEMBL document CHEMBL3244117, “Pyridine derivatives as potent inducers of erythroid differentiation in Friend leukemia cells” (1978)
